Article PMC2749063 (Current eye research, 2009)
“Also recorded” adds a separate entry of the source. Read-outs that look alike come from different tables or passages of the source. Ends that are not written are not given here.

What was measured:
[1] = system: Ad3; assay: Direct viral time kill assay, Ad3; type: cell-based, adenovirus; settings: Ad3, 500 μg/ml peptide, 4 hours; ANOVA p = 0.008
Summary of the method: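 Ad3 reference strain grown in A549 cells. Peptide stock in sterile water, diluted in tryptone-saline (pH 5.5). Final mix: 500 μg/ml peptide with ~10⁴ PFU/ml virus, or tryptone-saline control, at 37°C. At 1 and 4 h, aliquots diluted in ice-cold medium with 10% FBS, then plated on A549 monolayers (37°C, 5% CO₂). After 8-9 days, gentian violet-stained plaques counted as PFU/ml. Log₁₀ titers by ANOVA/Fisher; 7 repeats.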

[2] = system: Ad5; assay: TOTO-1 assay, Ad5 capsid integrity; parameters: species or system adenovirus; settings: 5 hours at 37°C; for TOTO-1 fluorescence / Ad5 capsid integrity (in words): Ad5, peptide 10-500 μg/ml
[3] = system: bacteria; settings: cited from earlier work
[4] = system: HSV-1; assay: TOTO-1 assay, HSV-1 envelope/capsid integrity; parameters: species or system herpes simplex virus type 1; settings: 5 hours at 37°C
Summary of the method: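 HSV-1 McKrae grown in Vero cells. Test compound (2-500 μg/ml) incubated with or without virus (~5 × 10⁴ PFU/ml), 5 h, 37°C. Mixture added to 120 nM TOTO-1 in tryptone-saline pH 8.0; fluorescence read at 485/20 nm excitation, 516/20 nm emission. Signal = raw minus peptide- and virus-derived fluorescence; adenovirus DNA standards. Run in duplicate; repeated at least twice on different days.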

[5] = system: HSV-1; assay: Increasing Concentration Direct Inhibition Assay, HSV-1; type: cell-based, herpes simplex virus type 1
Summary of the method: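 HSV-1 McKrae strain, grown in Vero cells. Virus incubated with test compound at a range of concentrations in tryptone-saline. Titers were determined by plaque assay. Each concentration has its own tryptone-saline control. Log reduction is the mean titer difference between treated virus and that control.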

[6] = system: Ad5; assay: Increasing Concentration Direct Inhibition Assay, Ad5; type: cell-based, adenovirus
[7] = system: Ad5; assay: Direct viral time kill assay, Ad5; type: cell-based, adenovirus; settings: Ad5, 500 μg/ml peptide; for inhibition of Ad5 vs tryptone-saline control (in words): 4 hours, ANOVA p < 0.001
Summary of the method: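 Ad5 clinical isolate grown in A549 cells. Peptide stock in sterile water, diluted in tryptone-saline (pH 5.5); mixed with virus to 500 μg/ml final, ~10⁴ PFU/ml; 37°C water bath. Aliquot at 1 h quenched in ice-cold medium with 10% FBS, diluted, plated on A549 monolayers (37°C, 5% CO₂). Gentian violet stain at 7 days, plaques counted, titer as PFU/ml; 7 repeats; log₁₀ ANOVA, Fisher comparisons.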

Asn-Gln-------------Gly-Arg-His-Phe-Cys-Gly-Gly-Ala-Leu-Ile-His-Ala-Arg-Phe-Val-Met-Thr-Ala-Ala-Ser-Ser-Phe-Gln [Peptide C]
inhibition of Ad3 vs tryptone-saline control (in words) [1]: statistically-significant reduction in viral titers

IQSPAGQSRCGGFLVREDFVLTAAHCWG (cysteine pairing not given here) [Cathepsin G20-47 peptide, reference compound]
TOTO-1 fluorescence / Ad5 capsid integrity (in words) [2]: minimal fluorescence; also recorded: no disruptive effect on Ad5 capsid integrity
antibacterial activity (in words) [3]: negligible antibacterial activity

NQGRHFCGGALIHARFVMTAASCFQ (cysteine pairing not given here) [Peptide A]
increase in TOTO-1 fluorescence ([2]; Ad5, peptide 500 μg/ml, 120 nM TOTO-1): 65-85%
TOTO-1 fluorescence / Ad5 capsid integrity (in words) [2]: dose-dependent increase in TOTO-1 fluorescence
inhibition of Ad3 vs tryptone-saline control (in words) [1]: statistically-significant reduction in viral titers
TOTO-1 fluorescence with HSV-1 between 10 and 100 μg/ml (in words) ([4]; HSV-1, peptide 10 to 100 μg/ml): no increase in fluorescence
TOTO-1 fluorescence with HSV-1 from 100 to 500 μg/ml (in words) ([4]; HSV-1, peptide 100 to 500 μg/ml): increasing fluorescence
initial inhibitory concentration ([5]; HSV-1, 4 hours incubation): 50 µg/mL
inhibitory effect (log reduction of viral titers) above 100 μg/ml ([5]; HSV-1, peptide above 100 μg/ml (up to 750 μg/ml), 4 hours incubation): ~2 log reductions
initial inhibitory concentration ([6]; Ad5, 4 hours incubation): 50 µg/mL
inhibitory effect (log reduction of viral titers) above 100 μg/ml ([6]; Ad5, peptide above 100 μg/ml (up to 750 μg/ml), 4 hours incubation): ~2 log reductions
inhibition of Ad5 at 1 hour (in words) ([7]; 1 hour incubation, data not shown): significantly inhibited
inhibition of Ad5 vs tryptone-saline control (in words) [7]: significantly greater inhibitory activity than the tryptone-saline control

NQGRHFSGGALIHARFVMTAASCFQ [Peptide B]
inhibition of Ad3 vs tryptone-saline control (in words) [1]: statistically-significant reduction in viral titers
inhibition of Ad5 vs tryptone-saline control (in words) [7]: significantly greater inhibitory activity than the tryptone-saline control

Asn-Gln-------------Gly-Arg-His-Phe-Ser-Gly-Gly-Ala-Leu-Ile-His-Ala-Arg-Phe-Val-Met-Thr-Ala-Ala-Ser-Ser-Phe-Gln [Peptide D]
inhibition of Ad3 vs tryptone-saline control (in words) [1]: statistically-significant reduction in viral titers
antibacterial activity (in words) ([3]; ref Previous studies): inactive
